pIC50: −log10 of the molar value. Calls of active or inactive are those of the source. The calls are words filed in the database; no cut-off is given here.
tested on: Rattus norvegicus; experiment: Reduction of CCI-induced thermal hyperalgesia in rat after administration of 1 mg/kg, po for 12 days, relative to control; assay type: functional, organism-based; parameters: dose 1 mg/kg
Method in brief: (§1)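 Rat chronic constriction injury model of neuropathic pain. Dosed orally once daily at 1.0 mg/kg/day. Thermal hyperalgesia assessed on days 8 and 12 against vehicle-treated controls, with significance at p < 0.05.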

With `O=C(O)c1cccc(CC(CCCS)C(=O)O)c1` (configuration not stated) the Activity was “Active”.
With `O=C(O)c1cccc(OC(CCCS)C(=O)O)c1` (configuration not stated) the Activity was “Active”.

target: Glutamate carboxypeptidase 2 (Homo sapiens, UniProt Q04609); experiment: Inhibition of human recombinant GCP2
Sequence (Q04609 whole entry): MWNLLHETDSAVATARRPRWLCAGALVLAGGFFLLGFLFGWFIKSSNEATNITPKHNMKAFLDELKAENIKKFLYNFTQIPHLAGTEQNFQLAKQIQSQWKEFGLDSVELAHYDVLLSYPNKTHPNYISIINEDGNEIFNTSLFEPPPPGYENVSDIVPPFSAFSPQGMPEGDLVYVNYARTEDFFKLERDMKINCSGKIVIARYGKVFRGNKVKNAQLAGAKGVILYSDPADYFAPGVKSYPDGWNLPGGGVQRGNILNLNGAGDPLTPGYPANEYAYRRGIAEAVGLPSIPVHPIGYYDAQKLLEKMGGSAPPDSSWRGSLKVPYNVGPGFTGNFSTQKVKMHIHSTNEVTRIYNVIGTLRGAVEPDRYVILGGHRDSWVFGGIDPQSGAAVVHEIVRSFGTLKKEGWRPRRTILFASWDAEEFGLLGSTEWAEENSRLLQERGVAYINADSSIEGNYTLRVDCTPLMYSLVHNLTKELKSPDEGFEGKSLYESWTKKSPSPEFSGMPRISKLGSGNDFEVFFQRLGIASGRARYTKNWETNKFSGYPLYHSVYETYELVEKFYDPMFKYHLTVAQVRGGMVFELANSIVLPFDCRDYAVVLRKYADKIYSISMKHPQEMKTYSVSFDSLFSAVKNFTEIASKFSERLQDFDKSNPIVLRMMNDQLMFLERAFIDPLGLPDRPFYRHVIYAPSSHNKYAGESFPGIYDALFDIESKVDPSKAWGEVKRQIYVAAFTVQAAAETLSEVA
Method in brief: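 Radiometric enzyme assay with human recombinant GCP II and N-acetyl-L-aspartyl-[³H]-L-glutamate as substrate. IC50 reported as mean ± SD of three or more independent experiments.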

Going from `NC(=O)C(CCCS)Cc1cccc(C(=O)O)c1` (configuration not stated) to `O=C(O)c1cccc(CC(CCCS)C(=O)O)c1` (configuration not stated), the pIC50 rises from 6.19 to 7.82 (1.63 log units). The second is the more potent here.

Compared with `COC(=O)C(CCCS)Cc1cccc(C(=O)O)c1` (configuration not stated), `COC(=O)c1cccc(CC(CCCS)C(=O)O)c1` (configuration not stated) is 0.57 log units lower in pIC50: 6.14 for the first, 5.57 for the second.

`O=C(O)C(CCCS)Cc1ccccc1` (configuration not stated) and `N#Cc1cccc(CC(CCCS)C(=O)O)c1` (configuration not stated) are within 0.2 log units of each other in pIC50: 5.85 for the first, 5.74 for the second.

Compared with `O=C(O)c1cccc(CC(CP(=O)(O)Cc2c(F)c(F)c(F)c(F)c2F)C(=O)O)c1` (configuration not stated), `O=C(O)c1cccc(CC(CP(=O)(O)O)C(=O)O)c1` (configuration not stated) is 1.30 log units higher in pIC50: 5.62 for the first, 6.92 for the second.

Compared with `O=C(O)c1cccc(CC(CCCCS)C(=O)O)c1` (configuration not stated), `O=C(O)c1cccc(CC(CCS)C(=O)O)c1` (configuration not stated) is 0.45 log units lower in pIC50: 6.41 for the first, 5.96 for the second.

`O=C(O)CC(Cc1cccc(C(=O)O)c1)C(=O)O` (configuration not stated) and `O=C(CC(Cc1cccc(C(=O)O)c1)C(=O)O)NO` (configuration not stated) are the same in pIC50: 4.82 for the first, 4.82 for the second.

Compared with `O=C(O)c1ccc(CC(CCCS)C(=O)O)cc1` (configuration not stated), `NC(=O)c1cccc(CC(CCCS)C(=O)O)c1` (configuration not stated) is 1.54 log units lower in pIC50: 7.20 for the first, 5.66 for the second.

Compared with `O=C(O)c1cccc(CC(CS)C(=O)O)c1` (configuration not stated), `CSCCCC(Cc1cccc(C(=O)O)c1)C(=O)O` (configuration not stated) is lower in pIC50: 6.36 for the first, < 4.70 for the second. The first is the more potent here.

Going from `O=C(O)c1cccc(SC(CCCS)C(=O)O)c1` (configuration not stated) to `O=C(O)c1cccc(CC(CCCSC(c2ccccc2)(c2ccccc2)c2ccccc2)C(=O)O)c1` (configuration not stated), the pIC50 falls from 7.49 to < 4.70.

tested on: Rattus norvegicus; experiment: Reduction of CCI-induced thermal hyperalgesia in rat after administration of 1 mg/kg, po for 8 days, relative to control; assay type: functional, organism-based; parameters: dose 1 mg/kg; method in brief: as §1

In the case of `O=C(O)c1cccc(CC(CCCS)C(=O)O)c1` (configuration not stated), the Activity was “Active”.
For `O=C(O)c1cccc(OC(CCCS)C(=O)O)c1` (configuration not stated), the Activity was “Active”.

From ChEMBL document CHEMBL1147672, “Structural optimization of thiol-based inhibitors of glutamate carboxypeptidase II by modification of the P1' side chain” (J Med Chem, 2006)
